Experimental data taken from ChEMBL document CHEMBL1137097, “Discovery of potent and orally bioavailable N,N'-diarylurea antagonists for the CXCR2 chemokine receptor” (Bioorg Med Chem Lett, 2004).

Tests used:
[1] = Plasma clearance in rat; format: ADME, organism-based
In short: (§1)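 Male Sprague–Dawley rats, n=3 per study, in an iv/po crossover design. Dosed in aqueous solution with 1% DMSO and up to 20% hydroxypropyl-beta-cyclodextrin, 4 and 8 µmol/kg for iv and po. Lateral tail vein blood sampling. Plasma drug measured by LC/MS/MS, lower limit of quantification >10ng/mL.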

[2] = target: T1, C-X-C chemokine receptor type 1 (Homo sapiens, UniProt P25024); assay: Concentration required to inhibit [125I]-IL-8 binding towards C-X-C chemokine receptor type 1 of human expressed in CHO cells; format: cell-based
T1 sequence (P25024 whole entry): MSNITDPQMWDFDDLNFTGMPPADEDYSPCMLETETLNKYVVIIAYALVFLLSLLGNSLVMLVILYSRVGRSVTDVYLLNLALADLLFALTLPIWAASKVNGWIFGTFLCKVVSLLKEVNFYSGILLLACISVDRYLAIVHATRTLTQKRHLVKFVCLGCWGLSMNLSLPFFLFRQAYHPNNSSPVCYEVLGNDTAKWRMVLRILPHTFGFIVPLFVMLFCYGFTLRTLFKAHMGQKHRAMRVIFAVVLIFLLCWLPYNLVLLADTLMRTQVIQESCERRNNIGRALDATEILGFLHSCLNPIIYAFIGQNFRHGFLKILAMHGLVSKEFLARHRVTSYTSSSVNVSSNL
In short: (§2)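 SPA binding on membranes from CHO cell lines expressing CXCR1 or CXCR2. Competition against radiolabeled human recombinant [125I]-IL-8 at 0.23nM. Values are the mean of three individual experiments.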

[3] = Oral bioavailability in rat; format: ADME, organism-based; conditions: in vivo; in short: as §1
[4] = pKa value was determined; format: physicochemical
In short: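 pKa calculated in silico, not measured experimentally.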

[5] = target: T2, C-X-C chemokine receptor type 2 (Homo sapiens, UniProt P25025); assay: Concentration required to inhibit [125I]IL-8 binding towards C-X-C chemokine receptor type 2 of human expressed in CHO cells; format: cell-based; in short: as §2
T2 sequence (P25025 whole entry): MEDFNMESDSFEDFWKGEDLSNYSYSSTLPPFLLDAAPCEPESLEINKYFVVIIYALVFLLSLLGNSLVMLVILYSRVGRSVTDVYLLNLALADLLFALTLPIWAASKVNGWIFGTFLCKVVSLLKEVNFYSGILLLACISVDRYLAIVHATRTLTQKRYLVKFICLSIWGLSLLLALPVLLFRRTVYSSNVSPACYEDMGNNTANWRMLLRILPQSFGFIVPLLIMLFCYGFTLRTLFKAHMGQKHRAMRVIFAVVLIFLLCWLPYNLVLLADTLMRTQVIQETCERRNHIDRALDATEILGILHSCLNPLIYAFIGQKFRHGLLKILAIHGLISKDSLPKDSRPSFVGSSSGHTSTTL

[6] = In vitro intrinsic clearance of urea in rat liver microsomes in presence of UDPGA; format: ADME, Microsome
In short: (§3)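 Rat or human liver microsomes at 0.5mg microsomal protein/mL, run with or without UDPGA. Final compound 0.5–1 µM. Substrate loss followed by LC/MS/MS over a 30-min incubation. CLint taken from the slope of substrate disappearance versus time.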

[7] = In vitro intrinsic clearance of urea in human liver microsomes in absence of UDPGA; format: ADME, Microsome; in short: as §3
[8] = In vitro intrinsic clearance of urea in rat liver microsomes in absence of UDPGA; format: ADME, Microsome; in short: as §3
[9] = In vitro intrinsic clearance of urea in human liver microsomes in presence of UDPGA; format: ADME, Microsome; in short: as §3

SMILES	clearance [1]	IC50 [2]	bioavailability [3]	pKa [4]	IC50 [5]	CL [6]	CL [7]	CL [8]	CL [9]
O=C(Nc1ccc(Cl)cc1O)Nc1ccccc1Br	323 mL/min/kg	–	6.6%	8.24	906 nM	–	–	–	–
O=C(Nc1ccccc1Br)Nc1ccc(Cl)c(Cl)c1O	73.6 mL/min/kg	13400 nM	13%	7.24	63 nM	–	–	–	–
Cl.NCc1c(Cl)ccc(NC(=O)Nc2ccccc2Br)c1O	104 mL/min/kg	30000 nM	67%	6.85	114 nM	–	–	–	–

Now those with a lower IC50 [5], led by results:

clearance [1]	IC50 [2]	bioavailability [3]	pKa [4]	IC50 [5]	CL [6]	CL [7]	CL [8]	CL [9]	SMILES
23.4 mL/min/kg	4320 nM	100%	6.19	12 nM	–	–	–	–	CN(C)S(=O)(=O)c1c(Cl)ccc(NC(=O)Nc2ccccc2Br)c1O
105 mL/min/kg	6040 nM	3.6%	7.11	10 nM	5.3 ml min-1 g-1 liver	0.74 ml min-1 g-1 liver	1.5 ml min-1 g-1 liver	1.5 ml min-1 g-1 liver	NC(=O)c1c(Cl)ccc(NC(=O)Nc2ccccc2Br)c1O
16.1 mL/min/kg	1370 nM	86%	6.12	7 nM	5.3 ml min-1 g-1 liver	0.74 ml min-1 g-1 liver	1.5 ml min-1 g-1 liver	1.5 ml min-1 g-1 liver	NS(=O)(=O)c1c(Cl)ccc(NC(=O)Nc2ccccc2Br)c1O
